Assay results collected from several papers.
Each line is one published result; the experiments were not run side by side.
SLC22A8: Organic anion transporter 3 (SLC22A8, Homo sapiens, UniProt Q8TCC7)
SIRT2: NAD-dependent protein deacetylase sirtuin-2 (SIRT2, Homo sapiens, UniProt Q8IXJ6)
polA: DNA polymerase I, thermostable (polA, Thermus aquaticus, UniProt P19821)
AMY2: Pancreatic alpha-amylase (AMY2, Sus scrofa, UniProt P00690)
Maoa: Amine oxidase [flavin-containing] A (Maoa, Rattus norvegicus, UniProt P21396)
EPHA5: Ephrin type-A receptor 5 (EPHA5, Homo sapiens, UniProt P54756)
KDM4D: Lysine-specific demethylase 4D (KDM4D, Homo sapiens, UniProt Q6B0I6)
RORC: Nuclear receptor ROR-gamma (RORC, Homo sapiens, UniProt P51449)
CDC7: Cell division cycle 7-related protein kinase (CDC7, Homo sapiens, UniProt O00311)

SMILES | target | assay | setting | IC50 [nM]
O=C(O)c1cc(-c2ccc(F)cc2F)ccc1O | SLC22A8 | transporter uptake, inhibitor | – | 720
CCCCCCCCCCCCNC(=O)NCCCC[C@H](NS(C)(=O)=O)C(=O)N[C@H](C)C(=O)N[C@@H](CCCNC(=N)N)C(N)=O | SIRT2 | enzyme activity, inhibitor | – | 750
CC/C=C\C/C=C\C/C=C\C/C=C\C/C=C\CCCC(=O)O | polA | enzyme activity, inhibitor | – | > 100000
O=C1Nc2ccc(Cl)cc2/C1=N/NS(=O)(=O)c1ccc(Cl)cc1 | AMY2 | enzyme activity, inhibitor | – | 3100
CC(=NN=C1CS(=O)(=O)N(C)c2ccccc21)c1cc(Cl)sc1Cl | Maoa | enzyme activity, inhibitor, fluorescence | – | 2480
CNC(=O)c1cc2c(Oc3ccc(NC(=O)C4(C(=O)Nc5ccc(F)cc5)CC4)cc3)ccnc2cc1OC | EPHA5 | enzyme activity, inhibitor, radiometric | – | 29
O=C(O)CSc1nnc(Br)n1-c1ccc(C2CC2)c2ccccc12 | SLC22A8 | transporter uptake, inhibitor, radiometric | 1 h, oocytes | 3500
O=C(O)c1ccnc2c(O)cccc12 | KDM4D | enzyme activity, inhibitor, AlphaScreen | – | 7300
COc1cc(N2CCN(C)CC2)ccc1Nc1ncc2c(n1)N(C)c1ccccc1C(=O)N2 | Serine/threonine-protein kinase DCLK1 (DCLK1, Homo sapiens, UniProt O15075) | enzyme activity, inhibitor, mobility shift | – | > 1000
Cc1cnc(-c2ccc(-c3ccc(NC(=O)Nc4c(F)cc(F)cc4F)cc3F)c3c2C(=O)NC3)[nH]1 | Myosin-IIIb (MYO3B, Homo sapiens, UniProt Q8WXR4) | enzyme activity, inhibitor | – | 4.2
CN1CCN(c2ccc(Nc3ncc4cc(C#N)c(=O)n(C5CCCC5)c4n3)cc2)CC1 | EPHA5 | enzyme activity, inhibitor | – | 408
CC1CN(S(=O)(=O)c2cccc(C(F)(F)F)c2)c2cc(OCc3c(F)cccc3Cl)ccc21 (centres unmarked) | RORC | ligand displacement, radioligand | – | 180
O=C1Nc2ccc(Cl)cc2/C1=N/NS(=O)(=O)c1ccc(Br)cc1 | AMY2 | enzyme activity, inhibitor | – | 12800
Cc1cccc(Nc2ccccc2C(=O)O)c1C | SLC22A8 | transporter uptake, inhibitor | – | 1750
CC(C)[C@H](N)c1nc2cc(-c3ccnnc3)sc2c(=O)[nH]1 | CDC7 | enzyme activity, inhibitor | – | 3930
C=C(CC)C(=O)c1ccc(OCC(=O)O)c(Cl)c1Cl | SLC22A8 | transporter uptake, inhibitor | – | 662
CC(C)[C@H](N)c1nc2cc(-c3ccnc(F)c3)sc2c(=O)[nH]1 | CDC7 | enzyme activity, inhibitor | – | 71.7
C=CC(=O)Nc1cc(Nc2nccc(Nc3cc(Cl)c(F)cc3C(C)(C)O)n2)c(OC)cc1N1CC[C@@H](N(C)C)C1 | Tyrosine-protein kinase Fes/Fps (FES, Homo sapiens, UniProt P07332) | enzyme activity, inhibitor | with preincubation | 1760
CCCCCCCCCCCCNC(=S)NCCCC[C@H](NC(=O)OCc1ccccc1)C(=O)N[C@@H](Cc1c[nH]c2ccccc12)C(=O)N[C@@H](CCCCN)C(N)=O | SIRT2 | enzyme activity, inhibitor | – | 220
N=C(CF)NCCCC[C@H](NC(=O)c1ccccc1)C(N)=O | Protein-arginine deiminase type-3 (PADI3, Homo sapiens, UniProt Q9ULW8) | enzyme activity, inhibitor | – | 64400
O=C1Nc2ccccc2/C1=N/NS(=O)(=O)c1ccc(Cl)cc1 | AMY2 | enzyme activity, inhibitor | – | 3700
O=C(O)CNC(=O)C(=O)O | KDM4D | enzyme activity, inhibitor, AlphaScreen | – | 34000

SMILES | target | assay | setting | IC50 [nM]
COc1ccc2c(Oc3ccc4c(C(=O)Nc5ccccc5N)cccc4c3)ccnc2c1 | Voltage-dependent L-type calcium channel subunit alpha-1C (CACNA1C, Homo sapiens, UniProt Q13936) | ion current, inhibitor | – | > 10000
Cc1cccc(S(=O)(=O)N2CCc3ccc(OCc4c(F)cccc4Cl)cc32)c1 | RORC | ligand displacement, radioligand | – | 230
COc1oc(=O)c2cc(N)ccc2c1Cl | Rhomboid protease GlpG (glpG, Escherichia coli, UniProt P09391) | enzyme activity, inhibitor | – | 1600
CCS(=O)(=O)N1CC(CC#N)(n2cc(-c3ncnc4[nH]ccc34)cn2)C1 | SLC22A8 | transporter uptake, inhibitor, radiometric | – | 8400
C=C(NC(=O)[C@H](CCCCNC(=S)NCCCCCCCCCCCC)NS(C)(=O)=O)C(=O)N[C@@H](CCCNC(=N)N)C(N)=O | SIRT2 | enzyme activity, inhibitor | – | 30
CCn1c(-c2nc3cc(C(=O)N4CCC[C@@H](N)C4)cc(OC)c3n2C)cc2cccnc21 | Muscarinic acetylcholine receptor M2 (CHRM2, Homo sapiens, UniProt P08172) | calcium signal, antagonist, fluorescence | – | > 15800
O=S(=O)(c1cccc(C(F)(F)F)c1)N1CCc2ccc(OCc3c(F)cccc3Cl)cc21 | RORC | ligand displacement, radioligand | – | 120
CC(=NN=C1CS(=O)(=O)N(C)c2ccccc21)c1ccc(Cl)s1 | Maoa | enzyme activity, inhibitor, fluorescence | – | 1520
Cc1cccc(Br)c1COc1ccc2c(c1)N(S(=O)(=O)c1cccc(C(F)(F)F)c1)CC2 | RORC | ligand displacement, radioligand | – | 160
CCCCCCCCCCCCNC(=S)NCCCC[C@H](NC(=O)OCc1ccccc1)C(=O)N[C@@H](Cc1c[nH]c2ccccc12)C(=O)N[C@@H](CC(N)=O)C(N)=O | SIRT2 | enzyme activity, inhibitor | – | 260
COc1cc(C=Cc2cc(-c3ccccc3)nc(O)n2)ccc1O | AMY2 | enzyme activity, inhibitor, absorbance | – | 23700
O=S(=O)(c1ccccc1)N1CCc2ccc(OCc3c(F)cccc3Cl)cc21 | RORC | ligand displacement, radioligand | – | 800
CCCCCCCC/C=C\CCCCCCCC(=O)Oc1ccc2ccc(=O)oc2c1 | polA | enzyme activity, inhibitor | – | > 200000
C=C(NC(=O)[C@H](CCCCNC(=S)CCCCCCCCCCCCC)NS(C)(=O)=O)C(=O)N[C@@H](CCCNC(=N)N)C(N)=O | SIRT2 | enzyme activity, inhibitor | – | 30
COc1cccnc1COc1ccc2c(c1)N(S(=O)(=O)c1cccc(C(F)(F)F)c1)CC2 | RORC | ligand displacement, radioligand | – | 85
OC[C@@H]1[C@@H](O)[C@H](O)[C@@H](O)[C@@H]2O[C@H]12 | Beta-glucosidase (GBA2, Homo sapiens, UniProt Q9HCG7) | enzyme activity, inhibitor | pH 8, lysate | 5350
CN1CCN(c2ccnc(C(=O)N3CCC[C@H](C(=O)Nc4cccc(-c5ccc(C(N)=O)cc5)c4)C3)c2)CC1 | Histone lysine demethylase PHF8, PHD (PHF8, Homo sapiens, UniProt Q9UPP1) | cell-free assay, inhibitor, TR-FRET | – | > 100000
CCn1ncc2c1-c1cnc(N)c(c1)O[C@H](C)c1cc(F)ccc1-c1nn(C)nc1C2 | Tyrosine-protein kinase Fer (FER, Homo sapiens, UniProt P16591) | enzyme activity, inhibitor, radiometric | – | 24
O=S(=O)(c1cccc(C(F)(F)F)c1)N1CCc2ccc(OCc3c(Cl)cncc3Cl)cc21 | RORC | ligand displacement, radioligand | – | 180
CCCCCCCCCCCCCC(=O)NCCCC[C@H](NS(C)(=O)=O)C(=O)N[C@H](C)C(=O)N[C@@H](CCCNC(=N)N)C(N)=O | SIRT2 | enzyme activity, inhibitor | – | 740
O=S(=O)(c1cc(C(F)(F)F)ccn1)N1CCc2ccc(OCc3c(F)cccc3Cl)cc21 | RORC | ligand displacement, radioligand | – | 180
O=C(Cc1cccs1)N[C@@H]1C(=O)N2C(C(=O)[O-])=C(C[n+]3ccccc3)CS[C@H]12 | Chymotrypsinogen A (Bos taurus, UniProt P00766) | enzyme activity, inhibitor, fluorescence | – | 6000
